Screening data deposited in PubChem BioAssay by The Scripps Research Institute Molecular Screening Center.
GalR3 antagonist = antagonists of human GalR3; O60755; HEK293 GalR3-CNG cAMP membrane potential fluorescence; galR3 body fused to GalR1 C-terminus; inhibition, % at 3 µM; 360,000 tested, 0.44% active; AID 651719;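 active means inhibition above the screen-wide average plus 3 SD, cut at about 13% in these data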;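 further: forskolin and galanin both at EC90 stimulate the cells; cAMP rise reported by CNG channel membrane potential dye signal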
TAAR1 ag = agonists of human TAAR1. Q96RJ0. CHO RD-HGA16 TAAR1, Fluo-8 calcium fluorescence; vehicle wells 0%, saturating PEA agonist 100%. activation, % at 3 µM. 360,000 tested, 0.99% active. AID 624467;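 active means activation above the mean activation of all test compounds in the run plus 3 SD, cut at about 38% in these data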
Target sequence (Q96RJ0 whole entry, looked up): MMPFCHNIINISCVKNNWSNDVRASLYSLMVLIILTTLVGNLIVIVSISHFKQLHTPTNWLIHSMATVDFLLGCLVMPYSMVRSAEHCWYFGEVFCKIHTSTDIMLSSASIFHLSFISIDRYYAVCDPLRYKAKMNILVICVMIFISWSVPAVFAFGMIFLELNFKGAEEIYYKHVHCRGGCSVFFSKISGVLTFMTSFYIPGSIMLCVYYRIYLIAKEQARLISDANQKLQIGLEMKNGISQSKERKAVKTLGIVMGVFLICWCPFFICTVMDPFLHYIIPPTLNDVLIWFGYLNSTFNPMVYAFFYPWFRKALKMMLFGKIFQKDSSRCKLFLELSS
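System: CHO RD-HGA16 cells carrying human TAAR1 plus Gα16; Incubation: 17-24 h seeding, 75 min 37 °C dye, 30 min RT; Measured by: Fluo-8 fluorescence, 5 s baseline then 140 s kinetic read; Control set: DMSO and PEA EC100; Replication: single well for each compound.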
OX1R antag-1 = OX1R (human) antagonism. 330,000 tested, 1.8% active. AID 485270. OX1R-expressing cells, FRET antagonist read-out. O43613. inhibition, % at 6.6 µM; in the data active means inhibition mostly above about 38%, no sharp cut-off; inactive means mostly below about 40%
CHO parental Ca = signal in parental CHO cells, OX1R antagonist counter-screen | inhibition, % at 5.6 µM | parental CHO-K1, ATP-induced calcium, Fluo-8 fluorescence | 330,000 tested, 0.63% active;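 active means inhibition above that plate's mean sample inhibition plus 3 SD, cut at about 26% in these data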
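Test system: untransfected parental CHO cell line. Compound: one dose, 5.6 µM nominal. Detection: intracellular calcium via Fluo-8 no-wash fluorescent dye. Measure: % inhibition. Benchmarks: ATP-challenged DMSO wells low, unchallenged DMSO wells high.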
OX1R antag-2 = human HCRTR1 antagonism | AID 434989 | CHO/OX1R cells, Fluo-8 calcium fluorescence, orexin A | inhibition, % at 5 µM | O43613 | 330,000 tested, 0.43% active;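 active means inhibition above its plate's threshold, mean inhibition of all tested compounds on the plate plus 3 SD, cut at about 37% in these data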
TAAR1 antag = human TAAR1 antagonism. CHO RD-HGA16 TAAR1, Fluo-8 calcium fluorescence, antagonist. inhibition, % at 3 µM. 360,000 tested, 1.5% active. Q96RJ0. AID 624466;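 active means inhibition above a per-plate cutoff, the mean inhibition of test compounds on that plate plus 3 SD, cut at about 49% in these data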
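Test system – hTAAR1-expressing CHO RD-HGA16 cells, Gα16-coupled · Also added – β-PEA at EC80 concentration, post-compound challenge · Compound – 3 µM, single point · Incubation – dye loading 75 min at 37 °C, then 30 min room temperature · Measured by – Fluo-8 intracellular calcium dye fluorescence, real-time kinetic reads · Benchmarks – vehicle and agonist controls · Replicates – singlicate, one well per test compound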
OX1R HTRF confirm = OX1R (human) antagonism, HTRF confirmed. shares compounds with OX1R antag-1. OX1R-expressing cells, HTRF antagonist assay. inhibition, % at 6.6 µM. 1,800 tested, 49% active. AID 492964; in the data active means inhibition above about 55%;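 further: CHO cells expressing OX1R stimulated with orexin A at about EC80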
CHO-K1 HTRF cnt = counter-screen for OX1R antagonists: effect in parental CHO-K1 cells; inhibition, % at 6.6 µM; shares compounds with OX1R antag-1; 1,800 tested, 48% active; HTRF counterscreen; in the data active means inhibition above about 17%
Hits are given with their value; i = inactive; nt = no result shown. A selection: hits, their analogues and other compounds. The true share with any hit is near 4.2%.

SMILES	GalR3 antagonist	TAAR1 ag	OX1R antag-1	CHO parental Ca	OX1R antag-2	TAAR1 antag	OX1R HTRF confirm	CHO-K1 HTRF cnt
O=C1c2cccc3cc([N+](=O)[O-])cc(c23)C(=O)N1/N=C/c1ccc(O)cc1O	i	i	181	i	i	i	74	108
CC(=O)c1cccc(NC(=O)CCNS(=O)(=O)c2cccc3nonc23)c1	i	i	97	i	i	i	i	23
O=[N+]([O-])c1ccc(C=CC=Cc2ccccc2)cc1	i	i	nt	nt	nt	i	nt	nt
CCOc1ccc(C(=O)CCC(=O)N2CCN(c3ccccc3O)CC2)cc1	i	i	i	i	i	i	nt	nt
O=C(NCc1nc2ccccc2[nH]1)C1=C[C@H](c2ccccc2)C[C@H](OCc2ccc(CO)cc2)O1	i	i	i	i	i	i	nt	nt
O=C(Nc1ccc2oc(-c3ccccc3)nc2c1)C1CCCO1 (configuration not stated)	i	i	98	i	i	i	i	i
CCCCOc1cccc(C(=O)Nc2ccccc2N2CCCC2)c1	i	i	i	i	i	i	nt	nt
CCN1CCN(CCC2Oc3cc([N+](=O)[O-])ccc3NC2=O)CC1 (configuration not stated)	i	i	78	i	i	i	i	25
Cc1[nH]n(-c2ccccc2)c(=O)c1/C=N/Nc1nncc(-c2ccccc2)n1	i	i	80	i	i	i	i	i
CN1C(=O)C2(N=c3ccccc3=N2)c2ccccc21	nt	nt	79.0	i	i	nt	86.4	i
CC1CCN(S(=O)(=O)CCNC(=O)c2ccccc2)CC1	i	i	88.9	i	i	i	i	i
Cc1c(C(=O)N(Cc2ccncc2)CC2CCCO2)oc2c(F)cccc12 (configuration not stated)	i	i	i	i	i	i	nt	nt
COc1cccc(-c2nn(C)c3sc(C(=O)N4CCN(c5ccccn5)CC4)cc23)c1	nt	nt	78	i	i	nt	i	i
CC(=O)N1CCn2c3c(c(=O)c4cc(C)ccc42)CCC31 (configuration not stated)	i	i	82	i	i	i	i	i
C=CCN(CC=C)CCOc1ccccc1	i	i	i	i	i	i	nt	nt
COc1ccc(CN(C)C(=O)COC(=O)c2c(-c3ccccc3Cl)noc2C)cc1	i	i	i	i	i	i	nt	nt
CCOC(=O)c1nnn(-c2ccc([N+](=O)[O-])cc2[N+](=O)[O-])c1C	i	i	143	i	i	i	i	73
CC(/C=N/NC(=O)c1nnn(-c2nonc2N)c1C(C)C)=C\c1ccccc1	i	i	i	i	i	i	nt	nt
COc1ccc(C(=O)COC(=O)/C=C/c2ccc(S(=O)(=O)Nc3cccc(S(N)(=O)=O)c3)cc2)cc1	i	i	i	i	i	i	nt	nt
CCOC(=O)/C(C#N)=C/c1cn(CCC(=O)O)nc1-c1ccccc1	i	i	i	i	i	i	nt	nt
CNC(=O)COC(=O)CNC(=O)c1cc(Cl)cc([N+](=O)[O-])c1	i	i	89	i	i	i	i	49
Cc1ccsc1C(=O)Nc1ccc(O)c(-c2nc3ccccc3s2)c1	i	i	81	i	i	i	73	i
O=C(O)c1c2c(nc3ccccc13)/C(=C/c1c(F)cccc1F)CCC2	i	i	113	i	i	i	i	18
N#Cc1cc([N+](=O)[O-])ccc1Oc1ccc(-c2nnco2)cc1	i	i	79	i	i	i	i	42
NC(=O)[C@H]1CC2(CC(c3cccc(NC(=O)[C@H]4CCC(=O)N4)c3)=NO2)CN1C(=O)c1cc([N+](=O)[O-])cc([N+](=O)[O-])c1 (some centres not stated)	i	i	91	i	i	i	i	57
CC1CCC(C(C)C)C(OC(=O)C[n+]2cc(-c3ccc(Cl)cc3)n3c2CCC3)C1 (configuration not stated)	i	i	102	i	i	i	i	i
CCCCN1C(=O)c2ccc(C(=O)Nc3cccc(C)c3C)cc2C1=O	i	i	i	i	i	i	nt	nt
